test: Toxicity liver stage against HepG2, at 10uM; assay type: cell-based; design: test concentration 10 uM, cell line HepG2-A16-CD81EGFP; conditions: human, HepG2-A16-CD81EGFP cells; read-out: INHIBITION
Outline: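 Uninfected HepG2-A16-CD81EGFP cells, 3 × 10^3 per well, 1536-well, plated on prespotted compound at 10 μM final, parasite-free screening media added to match infected plates; puromycin 10 μM positive, DMSO 0.5% negative; run in parallel with 48 h PbLuc assay at 37 °C, 5% CO2; viability by CellTiter-Glo luminescence, normalized to controls.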

Point of comparison: `O=C(c1ccsc1)N1CCC(Nc2cccnn2)CC1`, cytotoxicity at 10 µM -7.58%. Against it:
- CCS(=O)(=O)c1ccc2oc([C@H]3CCN(Cc4ccccc4)C3)nc2c1 — higher, 4.03%
- COc1cccc(NC(=O)c2nc3ccccc3n(C)c2=O)c1 — higher, 4.47%
- CC1(C)OCC(CNC(=O)c2cnn(-c3cccc(Cl)c3Cl)c2N)O1 (configuration not stated) — higher, 1.93%
- Cc1csc2cc(C(=O)NC3CC3)cnc12 — higher, -0.697%
- CCOc1ncnc2c1CCN(C(=O)c1cnccn1)CC2 — higher, -6.13%
- Cc1nc(CN2C(=O)C[C@@H]3[C@@H]2CCN3S(C)(=O)=O)cs1 — lower, -131%
- COc1cc(CC(O)CC#N)c(OC)c2c1OCO2 (configuration not stated) — higher, -6.32%
- CC1CCc2nc(O)c(C(=O)NCc3cccc(F)c3)cc2C1 (configuration not stated) — higher, 3.43%
- COc1ccccc1NC(=O)c1[nH]nc(C(C)C)c1Br — higher, 8.24%
- CSCCC(C)NC(=O)c1cccc(-c2n[nH]c(C)n2)c1 (configuration not stated) — higher, 1.31%
- CN(C)c1cc(C(F)(F)F)nc(N2CCCC2c2ccccn2)n1 (configuration not stated) — higher, 5.36%
- CCN(CC(=O)NC(C)C)C(=O)c1csc(Cc2ccccc2)n1 — higher, -5.43%
- CN(Cc1nc2ccccc2[nH]1)C(=O)CN(C)c1ccc(Cl)cn1 — higher, -2.66%
- NC(=O)C(NC1CCN(Cc2ccc(F)cc2)CC1)c1ccccc1 (configuration not stated) — higher, -5.4%
- COc1ccccc1C(NC(=O)CN(C)C(C)C)c1noc(C)n1 (configuration not stated) — higher, -3.21%
- Cc1cnn(CC(C)NCC(=O)Nc2ccc(Cl)cn2)c1 (configuration not stated) — higher, 6.05%
- COc1ccc(CN2CCN(Cc3nccn3C)C(C)C2)cc1F (configuration not stated) — higher, 2.42%
- O=C(c1ccc(NCc2cccc(F)c2)cc1)N1CCC(CO)CC1 — higher, 6.21%
- CC(=O)c1cc(C(=O)N2CCN(C)Cc3ccccc32)n(C)c1 — higher, 7.85%
- CN(C)C1CCCN(C(=O)NCCC(C)(C)C)C1 (configuration not stated) — higher, -0.317%
- CCOCCNC1(c2ccc(Cl)cc2)CCOCC1 — higher, -3.75%
- Cc1[nH]ccc1C(=O)NC1CCC(N2C(=O)CCC2=O)CC1 (configuration not stated) — higher, -3.81%
- CCOC(=O)c1cnn(-c2cc(C)ccn2)c1N — higher, 11.3%
- Cc1nsc(N2CCN(CC(=O)NCc3cccnc3)CC2)n1 — higher, -4.52%
- NC(=O)CN1CCC(NC2CSCCc3ccccc32)CC1 (configuration not stated) — higher, -3.21%
- Cc1nn(C)c(N2CCOCC2)c1CNC1CCS(=O)(=O)C1 (configuration not stated) — higher, -3.99%
- CCc1ccc(C2COCCN2C(=O)NCc2cccc(C#N)c2)o1 (configuration not stated) — higher, -0.838%
- COc1ccc(CCNC(=O)Nc2cc(C)nn2C)cc1 — higher, -2.87%
- O=C(CCc1ccccc1Br)NCC(=O)NCc1ccccc1 — higher, 0.988%
- O=C(c1ccn(-c2cccc(F)c2)n1)N1CCN(CC2CC2)CC1 — higher, -7.54%
- COc1ccc(CNC(=O)Nc2ccc(CN3CCOC3=O)cc2)cc1 — higher, -1.44%
- CCCn1nc2c(cc1=O)CN(CC(=O)Nc1cc(C)no1)CC2 — higher, -4.59%
- COCCCNC(=O)CN(C)Cc1ccc(F)cc1Cl — higher, -7.33%
- CCCNC(=O)COc1ccc(-c2ccccc2)nc1 — higher, 6.16%
- O=C(NCCc1cccs1)NC1CCN(c2ncccn2)CC1 — lower, -141%
- Cc1nc(CNC(=O)NC2CCN(c3ncccn3)CC2)cs1 — lower, -141%
- COCCn1ccc(NC(=O)Nc2ccc(C)cc2)n1 — higher, 2.19%
- O=C(c1ccc(=O)[nH]n1)N1CCCC1CCc1ccccc1 (configuration not stated) — higher, 8.89%
- CCOc1ccc(N2CCC(C(O)c3ccccc3)CC2)nn1 (configuration not stated) — higher, -2.2%
- Cc1cc(C(=O)Nc2cccn(Cc3ccccc3)c2=O)no1 — higher, -1.55%
- CC(=O)Nc1nc(C(=O)NCCOc2ccccc2F)cs1 — higher, -6.19%
- CCc1nc(COc2ccc(N(C)C(C)=O)cc2)no1 — higher, -0.408%
- COCCNC(=O)c1nn(-c2cccc(C(C)C)c2)cc1O — higher, -2.35%
- CN(C)C(=O)CN1CCCc2c(F)cc(Br)cc21 — higher, -0.682%
- O=C(CSc1nnc[nH]1)NCc1cccs1 — higher, 0.284%
- COc1ccc(Br)cc1CCC(=O)N1CCC(O)CC1 — higher, -1.96%
- CCc1cnc(CNC(=O)NC2CCN(C3CCCC3)CC2)s1 — higher, -1.06%
- Cc1noc(C)c1CCc1nc(C2CCOC2)no1 (configuration not stated) — higher, -4%
- CSCCC(NC(N)=O)C(=O)N1CCC(Cc2ccccc2)CC1 (configuration not stated) — higher, 1.28%
- COc1cccc2c1CCN(C(=O)NCc1nnc3ccccn13)C2 — higher, 0.67%
- CN(CCn1cccn1)S(=O)(=O)c1cccc(F)c1C#N — higher, 3.41%
- CC(C)n1cnnc1CN(C)Cc1ccc(CO)o1 — higher, 3.68%
- CC(NS(C)(=O)=O)C(=O)N(C)Cc1csc(-c2cccs2)n1 (configuration not stated) — higher, -0.525%
- O=C1CCC2(CCCN(C(=O)c3ncc[nH]3)C2)CN1CCc1c[nH]cn1 (configuration not stated) — higher, -2.47%
- CC(C)=CCCC(C)CN1CCC(n2cc(C(C)(C)O)nn2)CC1 (configuration not stated) — higher, -2.27%
- COc1cc(N[C@@H](Cc2ccccc2)C(N)=O)ncn1 — higher, 10.1%
- Cc1ccc2ncccc2c1CN1CC[C@H](N(C)C)[C@H](CCC(=O)O)C1 — lower, -148%
- O=C1CN(C(=O)c2cc(-c3ccco3)nc3c(Cl)cccc23)CCN1 — higher, -5.2%
- O=C(C1CCCC1)N1CCN(Cc2ccncc2)[C@@H]2CS(=O)(=O)C[C@@H]21 — higher, -1.79%
- Cc1ccc(S(=O)(=O)NCC2CNCCOC2)cc1Cl (configuration not stated) — higher, 0.858%
- COc1ccccc1[C@@H]1CN(C(=O)Cc2csc(C)n2)C[C@H]1C(=O)O — lower, -8.25%
- CCN1CCN(C[C@@H]2CN(c3ncc(Cl)cc3F)C[C@@H]2CO)CC1 — higher, -7.06%
- Cc1cc(C2CCC2)nc(NCCC23CCCN2CCC3)n1 — higher, 0.414%
- CCN(CCO)C(=O)C1CCC(=O)N(Cc2cccc(OC)c2)C1 (configuration not stated) — lower, -9.49%
- CCc1cnc(NCC(c2cccnc2)N2CCOCC2)nc1 (configuration not stated) — higher, 9.6%
- O=C(Nc1ccccc1OCCc1ccccn1)N1CCOCC1 — higher, 3.18%
- COc1ccccc1OCCCN1C(=O)CCNC1=O — higher, -3.7%
- O=C(c1cnc(COc2ccccc2)nc1O)N1CCC(F)(F)CC1 — higher, -3.11%
- COCC(c1ccccn1)N(C)C(=O)c1cc(-c2ccccc2O)n[nH]1 (configuration not stated) — higher, -1.84%
- CCn1c(N)nc2cc(C(=O)NCCNc3ncccc3C)cnc21 — higher, -5.98%
- CN(C)C(=O)CN1CCN(c2ncccn2)[C@@H]2CS(=O)(=O)C[C@@H]21 — higher, -3.01%
- CNC(=O)C1CCN(c2ncc3c(n2)CCN3c2ccccc2)C1 (configuration not stated) — lower, -10.1%
- CCOCCNc1nc(-c2ccncc2)nc2c1CCNCC2 — lower, -136%
- CCO[C@H]1CN(C)C[C@@H]1NC(=O)c1c[nH]nc1C1CCCCC1 — higher, -5.56%
- CCC1=NOC(CNCc2cnc(-c3ccccc3C)s2)C1 (configuration not stated) — higher, -5.92%
- CCc1ccc2nc(C)cc(C(=O)NC3CCCCNC3=O)c2c1 (configuration not stated) — lower, -8.48%
- CN(Cc1cnc(N)nc1)C(=O)C1CC(=O)N(Cc2ccncc2)C1 (configuration not stated) — higher, 0%
- Nc1cccc(-c2cccc3ccnn23)n1 — higher, -5.74%
- N#Cc1cccnc1N1CCCC(CO)(Cc2cccc(Cl)c2)C1 (configuration not stated) — higher, 6.29%
- O=C1CCC2(CCN(Cc3cscn3)CC2)CN1CCCO — higher, -5.26%
- CCCn1ccnc1CN1C[C@@H](NC(C)=O)[C@H](c2ccc(OC)cc2)C1 — higher, 0.344%
- C[C@@H]1CN(Cc2ccc(C(F)(F)F)cc2F)CC[C@]1(C)O — higher, 4.54%
- COc1ccc2c(C)c(C(=O)NC3CCOCC3)oc2c1 — higher, 15.2%
- CN(Cc1nccn1C)c1ccc(-c2nccn2C)nn1 — higher, -6.45%
- COc1cccc2c1OCC(CNC(=O)CN(C)C1CCCC1)C2 (configuration not stated) — lower, -147%
- CNc1ncc(CN(C)C(=O)[C@@]23CNC[C@@H]2CN(C2CCCC2)C3)cn1 — higher, 0.153%
- COc1ccc2c(c1)OCC(Cc1ccc(N)cn1)C2 (configuration not stated) — higher, -1.91%
- CN(C)C[C@@H]1CN(C2CCN(c3ccc(Cl)cc3)CC2)C[C@@H]1CO — lower, -9.14%
- Cc1ccc([C@H]2CN(C(=O)CC3CCC3)C[C@@H]2N)o1 — higher, 5.89%
- O=S1(=O)C[C@@H]2[C@H](C1)N(S(=O)(=O)N1CCCC1)CCN2Cc1ccccc1 — higher, -2.59%
- c1csc(N2CCN(Cc3cc4n(n3)CCNC4)CC2)n1 — higher, -3.59%
- O=C(COCc1ccccc1)N1CCC(OCc2cccnc2)CC1 — higher, 4.41%
- Cc1ncsc1C(=O)NCCNC(=O)Cc1cccc(F)c1 — higher, -0.0716%
- CCOc1cc(C)nc(N2CCN(C(=O)Cn3cc(C)cn3)CC2)n1 — higher, -5.43%
- COc1cccc(COCC(=O)N2CCCN(CC(N)=O)CC2)c1 — higher, -7.04%
- Cc1nc(C2CCCN2C(=O)CCn2cncn2)no1 (configuration not stated) — lower, -17.8%
- Cc1cnn(CC2CN(CC(=O)N(C)Cc3ccsc3)CCO2)c1 (configuration not stated) — lower, -10.6%
- CC(Cn1cccn1)NC(=O)NCc1ccc(C(N)=O)cc1 (configuration not stated) — higher, -3.2%
- CCn1ccnc1CN1CCN(CC(O)c2cccc(F)c2)CC1 (configuration not stated) — higher, 0.272%
- O=C(c1ccccc1-n1cccn1)N1CCC(Nc2cccnn2)CC1 — lower, -15.9%
- CCOc1ncccc1C(=O)N1CCCC(c2nncn2C)C1 (configuration not stated) — lower, -8.47%
- CN(C)c1cc(CNC(=O)c2n[nH]c(=O)c3ccccc23)ccn1 — higher, -3.79%
- CN(Cc1ccsc1)C(=O)CN1CCCCC1Cn1cccn1 (configuration not stated) — higher, -1.07%
- CN(C)[C@@H]1CCN(c2ncc(F)cn2)[C@H]1Cc1ccccc1 — higher, -1.65%
- COCC1CN(Cc2ccc(C)o2)Cc2nnn(C)c21 (configuration not stated) — higher, -4.53%
- O=C(NCC1CN(c2ncccn2)Cc2nccn2C1)c1cccnc1 (configuration not stated) — lower, -143%
- O=C([C@@H]1CCO[C@@H]2CCN(CCc3ccccc3)C[C@@H]21)N1CCCC1 — higher, -3.06%
- COc1c(CNC2(c3noc(C)n3)CCC2)c(C)nn1C — higher, 4.2%
- CCc1cnc(N2C[C@@H](NC(=O)c3cscn3)[C@H]3COC[C@H]32)nc1 — lower, -127%
- CNC(=O)C(C)(C)N1CCC[C@H]1C(=O)NCCN1CCCC1 — higher, -2.3%
- N#Cc1cccc(CN2Cc3nccn3CC(COCC3CC3)C2)c1 (configuration not stated) — lower, -127%

— ChEMBL document CHEMBL4513216, “Probing the Open Global Health Chemical Diversity Library for Multistage-Active Starting Points for Next-Generation Antimalarials” (ACS Infect Dis, 2020)
